Data from ChEMBL document CHEMBL1157240, “Caminosides B-D, antimicrobial glycolipids isolated from the marine sponge Caminus sphaeroconia” (J Nat Prod, 2006).
Active and inactive are the calls of the source. The rule behind the calls is not given here.

Key:
[1] = system: Escherichia coli; experiment: Antimicrobial activity against enteropathogenic Escherichia coli assessed as inhibition of type 3 secretion by gel electrophoresis; type: functional, organism-based
Procedure, shortened: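 EPEC cultured 24 h with test material, then centrifuged to give a bacterial pellet and a supernatant holding all secreted proteins. The pellet was inspected by eye, and samples that clearly shrank it were excluded as having general antibiotic or cytotoxic action.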

[2] = system: Staphylococcus aureus; experiment: Antimicrobial activity against methicillin-resistant Staphylococcus aureus assessed per disk; type: functional
[3] = system: Globisporangium ultimum; experiment: Antimicrobial activity against Pythium ultimum assessed per disk; type: functional
[4] = system: Enterococcus; experiment: Antimicrobial activity against vancomycin-resistant Enterococcus assessed per disk; type: functional
[5] = system: Stenotrophomonas maltophilia; experiment: Antimicrobial activity against Xanthomonas maltophilia assessed per disk; type: functional
[6] = system: Escherichia coli; experiment: Antimicrobial activity against Escherichia coli; type: functional, organism-based

Compound	IC50 [1] [µM]	MIC [2] [µg]	MIC [3] [µg]	MIC [4] [µg]	Activity [1]	MIC [5] [µg]	Activity [6]
CCCCCCCCC[C@H](CCCCCCCC(C)=O)O[C@@H]1O[C@H](CO)[C@@H](O)[C@H](O)[C@H]1O[C@@H]1O[C@H](CO[C@@H]2O[C@H](C)[C@H](O)[C@H](O)[C@@H]2O)[C@@H](OC(C)=O)[C@H](OC(=O)CCC)[C@H]1O[C@@H]1O[C@@H](C)[C@H](O)[C@@H](OC(=O)CCC)[C@@H]1O	20						
CCCCCCCCC[C@H](CCCCCCCC(C)=O)O[C@@H]1O[C@H](COC(C)=O)[C@@H](OC(C)=O)[C@H](OC(C)=O)[C@H]1O[C@@H]1O[C@H](CO[C@@H]2O[C@H](C)[C@H](OC(C)=O)[C@H](OC(C)=O)[C@@H]2OC(C)=O)[C@@H](OC(C)=O)[C@H](OC(=O)CCC)[C@H]1O[C@@H]1O[C@@H](C)[C@H](OC(C)=O)[C@@H](OC(C)=O)[C@@H]1OC(C)=O [CAMINOSIDE A PERACETATE]		>100	>100	>100	inactive	>25	
CCCCCCCCC[C@H](CCCCCCCC(C)=O)O[C@@H]1O[C@H](CO)[C@@H](O)[C@H](O)[C@H]1O[C@@H]1O[C@H](CO[C@@H]2O[C@H](C)[C@H](O)[C@H](O)[C@@H]2O)[C@@H](OC(C)=O)[C@H](OC(=O)CCC)[C@H]1O[C@@H]1O[C@@H](C)[C@H](O)[C@@H](O)[C@@H]1O [CAMINOSIDES A]	20	12.5	50	12.5	Active	25	inactive
